The values that follow come from ChEMBL document CHEMBL1137506, “Novel orally active, dibenzazepinone-based gamma-secretase inhibitors” (Bioorg Med Chem Lett, 2007).

The target of data set [1] is Gamma-secretase. The experiment in a line: Inhibition of human gamma secretase in HEK293 cells by reporter gene assay. In kind it is cell-based. The method in brief:
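Cellular reporter assay in HEK293 cells. The γ-secretase substrate is a Notch 1 construct fused to a Gal4/VP16 transcription factor, which drives a firefly luciferase reporter gene. IC50 is taken from inhibition of the luciferase signal.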

For data set [2], the target named is Gamma-secretase. The experiment in a line: Inhibition of human gamma secretase assessed as amyloid-beta40 peptide production […] by ELISA. Format: cell-based. The following applies: hek293. The method in brief:
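Cell-free assay. Membrane fractions from HEK293 cells carrying γ-secretase activity are incubated with a recombinant APP C-terminal fragment as substrate. The Aβ40 peptide produced is quantified by ELISA, and IC50 is derived from it.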

The nature of data set [3]: Ratio of drug level in brain to plasma in mouse. Format: ADME.
For a further data set, the system named is Mus musculus. The experiment in a line: Increase of CTF-APP ratio in po dosed transgenic mouse AD model after 2 days. Format: functional.
Data set [4] can be described thus: Oral bioavailability in mouse at 7.8 mg/kg, po. Format: ADME, organism-based. The settings on record: in vivo. An outline of the steps:
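Oral bioavailability (F) in mice after a 7.8 mg/kg oral dose.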

Data set [5] in a line: Clearance in mouse. Format: ADME, organism-based. The settings on record: in vivo.
Data set [6] can be described thus: Maximal achievable bioavailability in rat liver microsomes. The following applies: read-out: Max Achievable Bioavailability. Format: ADME, Microsome.
The nature of data set [7]: Maximal achievable bioavailability in human liver microsomes. The settings on record: read-out: Max Achievable Bioavailability. Format: ADME, Microsome. The method in brief:
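Maximal achievable bioavailability is estimated from compound incubations with liver microsomes of the stated species.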

Data set [8] is described as follows: Solubility of compound. Format: physicochemical.

Structures are written as SMILES.

`CCOCCNC(=O)C(C)C(=O)NC1C(=O)N(C)c2ccccc2-c2ccccc21` (centres undefined): the results for the IC50 against Gamma-secretase [1] and at Gamma-secretase [2] were 3300 nM and 3000 nM, respectively.

As to `C[C@H](OC(=O)NCC(F)(F)C(F)(F)F)C(=O)N[C@@H]1C(=O)N(C)c2ccccc2-c2ccccc21`, the IC50 against Gamma-secretase [1] was found to be 1.7 nM; on Gamma-secretase [2], 8.6 nM. In data set [3], the Kp turned out to be 0.5. Also, in the data set with Mus musculus, the MED was 3 mg/kg. In data set [4], the bioavailability turned out to be 23%. The clearance in data set [5] was found to be 32 mL/min/kg. The results for the Fh in [6] and in [7] were 70% and 72%, respectively.

On to `C[C@@H](C(=O)NCc1cc(F)cc(F)c1)C(=O)N[C@@H]1C(=O)N(C)c2ccccc2-c2ccccc21`, for which the IC50 against Gamma-secretase [1] stood at 1.6 nM; on Gamma-secretase [2], 2 nM.

As to `CC(C(=O)NCC(F)(F)F)C(=O)NC1C(=O)N(C)c2ccccc2-c2ccccc21` (centres undefined), the IC50 against Gamma-secretase [1] is 42 nM; on Gamma-secretase [2], 20 nM. Further, the Fh stood at 37% in [6] and 55% in data set [7].

`CC(C(=O)NCCC(F)(F)F)C(=O)NC1C(=O)N(C)c2ccccc2-c2ccccc21` (centres undefined): the IC50 is 24 nM on Gamma-secretase [1] and 37 nM on Gamma-secretase [2].

With `CC(OC(=O)NCC(F)(F)C(F)(F)F)C(=O)N[C@@H]1C(=O)N(C)c2ccccc2-c2ccccc21` (some centres undefined), the IC50 against Gamma-secretase [1] came to 2 nM.

In the case of `CC(C(=O)NC(CO)c1ccccc1)C(=O)NC1C(=O)N(C)c2ccccc2-c2ccccc21` (centres undefined), the IC50 against Gamma-secretase [1] is above 25000 nM; on Gamma-secretase [2] it was 22000 nM.

Take `C[C@H](OC(=O)Nc1ccccc1)C(=O)NC1C(=O)N(C)c2ccccc2-c2ccccc21` (some centres undefined): the figures for the IC50 against Gamma-secretase [1] and on Gamma-secretase [2] were 1500 nM and 2700 nM, respectively.

`C[C@H](C(=O)NCc1cc(F)cc(F)c1)C(=O)N[C@@H]1C(=O)N(C)c2ccccc2-c2ccccc21`: the values for the half-inhibitory concentration (IC50) against Gamma-secretase [1] and on Gamma-secretase [2] were 7.1 nM and 8.7 nM, respectively.

For `CC(C(=O)NC(C)c1ccccc1)C(=O)NC1C(=O)N(C)c2ccccc2-c2ccccc21` (centres undefined), the IC50 at Gamma-secretase [1] came out at 6300 nM; on Gamma-secretase [2], 5700 nM.

Turning to `CC(C(=O)NCc1cc(F)cc(F)c1)C(=O)NC1C(=O)N(C)c2ccccc2-c2ccccc21` (centres undefined), the IC50 against Gamma-secretase [1] turned out to be 10 nM; on Gamma-secretase [2], 22 nM. Also, the Fh in [6] turned out to be 9%; in data set [7], 10%.

In the case of `C[C@H](NC(=O)[C@@H](O)c1cc(F)cc(F)c1)C(=O)N[C@@H]1C(=O)N(C)c2ccccc2-c2ccccc21`, the MED in the data set on Mus musculus worked out at 20 mg/kg.

Consider `CC(C(=O)NCc1ccccc1)C(=O)NC1C(=O)N(C)c2ccccc2-c2ccccc21` (centres undefined), for which the IC50 at Gamma-secretase [1] came to 75 nM; on Gamma-secretase [2], 15 nM.

With `CC(C(=O)NCC1CC1)C(=O)NC1C(=O)N(C)c2ccccc2-c2ccccc21` (centres undefined), the IC50 against Gamma-secretase [1] amounted to 210 nM; at Gamma-secretase [2] it was 90 nM. The values for the Fh in data set [6] and in [7] were 12% and 18%, respectively.

With `CC(C(=O)NC1CCc2ccccc21)C(=O)NC1C(=O)N(C)c2ccccc2-c2ccccc21` (centres undefined), the IC50 came to 14000 nM on Gamma-secretase [1] and 12000 nM at Gamma-secretase [2].

For `CC(C(=O)NC1C(=O)N(C)c2ccccc2-c2ccccc21)C(=O)NC(C)(C)c1ccccc1` (centres undefined), the IC50 against Gamma-secretase [1] and at Gamma-secretase [2] was above 20000 nM each time. The figures for the Fh in data set [6] and in data set [7] were 9% and 14%, respectively.

As to `CC(C(N)=O)C(=O)NC1C(=O)N(C)c2ccccc2-c2ccccc21` (centres undefined), the IC50 at Gamma-secretase [1] is above 25000 nM; on Gamma-secretase [2], 5300 nM.

Regarding `CC(C(=O)NCc1cc(F)cc(F)c1)C(=O)N[C@@H]1C(=O)N(C)c2ccccc2-c2ccccc21` (mixture of isomers), the IC50 against Gamma-secretase [1] was found to be 8.8 nM; on Gamma-secretase [2] it was 3.1 nM.

For `CC(C(=O)NCc1cc(F)cc(F)c1)C(=O)N[C@H]1C(=O)N(C)c2ccccc2-c2ccccc21` (mixture of isomers), the results for the IC50 against Gamma-secretase [1] and on Gamma-secretase [2] were 580 nM and 620 nM, respectively.

As for `CC(C(=O)NCC(F)(F)C(F)(F)F)C(=O)N[C@@H]1C(=O)N(C)c2ccccc2-c2ccccc21` (mixture of isomers), the 50% inhibitory concentration (IC50) against Gamma-secretase [1] amounted to 1.7 nM; at Gamma-secretase [2], 3 nM. The compound further showed a Solubility in data set [8] of 28 mg/mL. Also, the partition ratio (Kp) in data set [3] worked out at 0.5. Moreover, the MED with Mus musculus came to 3 mg/kg. The compound further displayed a bioavailability in data set [4] of 21%. Also, the clearance in [5] was found to be 53 mL/min/kg. Further, the Fh in data set [6] came to 38%; in [7], 55%.
